Source: PubChem
Most compounds without a hit are left out; they make up all but 2.7% or so of the library.
OX1R antag-1: antagonists of human orexin 1 receptor (OX1R); 330,000 tested, 1.8% active; OX1R-expressing cells, FRET antagonist read-out; inhibition, % at 6.6 µM; O43613; AID 485270; in the data active = inhibition mostly above about 38%, no sharp cut-off; inactive = mostly below about 40%
CHO parental Ca: signal in parental CHO cells, OX1R antagonist counter-screen. AID 463079. 330,000 tested, 0.63% active. parental CHO-K1, ATP-induced calcium, Fluo-8 fluorescence. inhibition, % at 5.6 µM;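 active = inhibition above that plate's mean sample inhibition plus 3 SD, cut at about 26% in these data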
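Material: Parental CHO cells | Reagent: ATP | Compound dosing: Single nominal dose of 5.6 µM per compound | Detection: Intracellular calcium via Fluo-8 no-wash fluorescent dye | Read-out: % inhibition of ATP-induced calcium mobilization | Benchmarks: Low control ATP plus DMSO, high control DMSO only | Replicates: Singlicate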
OX1R antag-2: blocks the human orexin 1 receptor; inhibition, % at 5 µM; 330,000 tested, 0.43% active; CHO/OX1R cells, Fluo-8 calcium fluorescence, orexin A; O43613;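 active = inhibition above its plate's threshold, mean inhibition of all tested compounds on the plate plus 3 SD, cut at about 37% in these data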
V1aR counter: counter-screen for oxytocin receptor agonists: human V1a receptor agonists. P37288. CHO-V1R cells, Fluo-8 calcium fluorescence, agonist mode; 0% DMSO, 100% 3 nM vasopressin. activation, % at 3 µM. 320,000 tested, 0.25% active;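 active = activation above the mean activation of all tested compounds plus 3 SD, per screening run, cut at about 20% in these data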;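 note: signal is peak over basal fluorescence ratio across a 100 second FLIPR read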
OXTR ag: agonists of human oxytocin receptor; P30559; CHO-OTR cells, Fluo-8 calcium fluorescence; normalized: DMSO 0%, oxytocin 100%; activation, % at 3 µM; 320,000 tested, 0.32% active;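 active = activation above the mean of all tested compounds plus 3 SD, cutoff set per screening run, cut at about 20% in these data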;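 note: peak over basal fluorescence ratio from a 100 s FLIPR kinetic read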
Target sequence (P30559 whole entry, looked up): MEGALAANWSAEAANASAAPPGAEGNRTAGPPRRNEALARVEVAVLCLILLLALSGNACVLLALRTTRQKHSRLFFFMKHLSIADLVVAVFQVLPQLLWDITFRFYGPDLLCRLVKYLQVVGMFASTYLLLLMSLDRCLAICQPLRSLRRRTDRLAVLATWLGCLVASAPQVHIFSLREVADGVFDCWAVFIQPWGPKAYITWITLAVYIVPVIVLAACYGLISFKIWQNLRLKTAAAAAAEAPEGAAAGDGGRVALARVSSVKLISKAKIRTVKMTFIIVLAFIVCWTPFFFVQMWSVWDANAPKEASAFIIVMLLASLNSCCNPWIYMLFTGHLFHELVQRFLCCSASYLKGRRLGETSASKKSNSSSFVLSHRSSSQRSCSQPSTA
OXTR potentiate: potentiates the human oxytocin receptor response; P30559; CHO-OTR cells, Fluo-8 calcium fluorescence, potentiator mode; 0% = oxytocin EC15, 100% = EC100; activation, % at 3 µM; 320,000 tested, 0.061% active;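 active = activation above that plate's cutoff, the mean activation of tested compounds plus 3 SD, cut at about 6.6% in these data, passing the limit was not always enough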
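Assay system: CHO cell line stably expressing human OTR | Also added: Oxytocin at about EC15, sub-maximal agonist stimulus | Times: Compound 6 min at room temperature before oxytocin, 100 s read | Measured by: Fluo-8 intracellular calcium fluorescence, ex 470-495, em 515-575 nm | Controls: EC15 oxytocin alone as 0%, 75 nM oxytocin as 100%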
Large screens that a line does not name were inactive.

COc1cccc(CC(=O)NNC(=O)CN(C)S(=O)(=O)c2ccc(C)cc2)c1	none
CCCCc1nc2cc(C(=O)NCc3cc(C)n(C)n3)ccc2o1	none
CC(=O)c1cccc(NC(=O)C(C)OC(=O)C2=NNC(=O)CC2)c1 (stereo unspecified)	none
Cc1ccnc(NS(=O)(=O)c2cccc3nsnc23)c1	OX1R antag-1 127.0
CN(CC(=O)NCc1ccncc1)S(=O)(=O)c1ccc(Cl)cc1	none
c1ccc(NCc2nc3ccccc3n2CCOc2ccccc2)cc1	OX1R antag-1 68
Cn1cc(CNCc2ccc(OC(F)(F)F)cc2)c(-c2ccc3c(c2)OCCO3)n1	CHO parental Ca 40
Cc1cccc2[nH]c3c(N4CC=C(c5ccc(F)cc5)CC4)ncnc3c12	OX1R antag-1 77.0, CHO parental Ca 35.6
C[C@@H]1CC[C@]2(C(=O)O[C@@H]3O[C@H](CO)[C@@H](O)[C@H](O)[C@H]3O)CC[C@]3(C)C(=CCC4[C@@]5(C)CC[C@H](O[C@@H]6OC[C@H](O)[C@H](O[C@@H]7O[C@H](CO)[C@@H](O)[C@H](O)[C@H]7O)[C@H]6O)C(C)(C)C5CC[C@]43C)C2[C@]1(C)O (stereo partly specified)	none
Cn1c(N)c(N=Nc2ccc(S(N)(=O)=O)cc2)c(=O)n(C)c1=O	OX1R antag-1 60
CCCOc1cc(N(CC)CC)ccc1/C=C(/C#N)c1nc2ccc(C)cc2[nH]1	CHO parental Ca 75.4, OX1R antag-2 117.7, V1aR counter 27.4, OXTR ag 32.8
N#Cc1c(-c2ccc(Cl)cc2)ccn2nc(CCC(=O)O)nc12	OX1R antag-1 56.1
Cc1ccccc1-c1nnc(SC(C)C(=O)NC2CCCC2)o1 (stereo unspecified)	none
O=C(OCc1cc(=O)n2c(n1)sc1ccccc12)c1ccc(O)cc1	OX1R antag-1 53
COc1cc(/C=C/c2[nH]c(=O)[nH]c(=O)c2[N+](=O)[O-])cc([N+](=O)[O-])c1O	OX1R antag-1 63
Clc1ccc2[nH]cc(-c3nnnn3-c3ccc4ccccc4c3)c2c1	CHO parental Ca 56.7
O=C(CCc1ccccc1)NC1(Cc2ccccc2)CCN(CCCc2ccccc2)C1=O (stereo unspecified)	none
COc1cc(C(=O)Nc2ccc(S(=O)(=O)Nc3nccc(C)n3)cc2)c([N+](=O)[O-])cc1OC	none
CC(C)(C)c1ccc(C(=O)N2CCN(C(=O)c3ccco3)CC2)cc1	none
Cc1ccccc1C(=O)Nc1ccc2nc3n(c(=O)c2c1)CCCC3	none
CCOC(=O)c1oc2cccc(O)c2c1C	OX1R antag-1 39.3
Cc1ccc(Sc2ncccc2[N+](=O)[O-])cc1	none
Cc1ccc(C(=O)OCC(=O)N(C)c2c(N)n(Cc3ccccc3)c(=O)[nH]c2=O)s1	none
O=C(/C=C/c1ccc(S(=O)(=O)N2CCOCC2)cc1)NCc1ccccc1F	none
OC(CNCCc1ccc(C(F)(F)F)cc1)COc1cccc2ccccc12 (stereo unspecified)	none
COc1ccc(CCNC(=O)c2cc3c(=O)n4ccccc4nc3n(CCCN3CCOCC3)c2=N)cc1OC	OX1R antag-1 73.6
CC(C)(C)NC(=S)NNC(=O)[C@H]1C[C@@H]1c1ccccc1	none
O=C(O)c1ccccc1-c1c2cc(I)c(=O)c(I)c-2oc2c(I)c(O)c(I)cc12	CHO parental Ca 78, OX1R antag-2 79, V1aR counter 205, OXTR ag 232
COc1ccc(/C=N/NC(=O)c2nn(-c3ccccc3)c(=O)c3c(N)scc23)cc1	OX1R antag-1 70.0
O=C(CCCc1ccccc1)NCCc1ccc(F)cc1	none
Cc1nn(CCCC(=O)NCCCN2CCN(C)CC2)c(=O)c2c1sc1ccccc12	none
CC(C)CNC(=O)Cn1c(=O)c2c(ncn2CC(C)C)n(Cc2ccccc2)c1=O	none
CCc1cccc(OCC(=O)Nc2ccccc2N2CCCC2)c1	none
CCN(CC)c1ccc(-c2nnc(SCC(=O)N(CCOC)c3c(N)n(CC(C)C)c(=O)[nH]c3=O)o2)cc1	OX1R antag-1 57
COc1cc(-c2nnc(SCC(=O)NC3CCS(=O)(=O)C3)o2)cc(OC)c1OC (stereo unspecified)	none
C=CCn1cc(CN2CCC(C(=O)Nc3cccc(-c4cccc(F)c4)c3)CC2)c(C)n1	none
COCC1CCCCN1C(=O)c1cc(COc2ccc3ncccc3c2)on1 (stereo unspecified)	CHO parental Ca 46.9, OX1R antag-2 55.1
O=Nc1c(O)n(Cc2ccc(Cl)cc2)c2ccccc12	none
Cc1cc(N2CCCC2=O)cc(C)c1S(=O)(=O)NCCOc1ccc(C(C)(C)C)cc1	OX1R antag-1 70, CHO parental Ca 41, OX1R antag-2 67
O=C(Nc1ccc(C(F)(F)F)cc1)C1CCCN1S(=O)(=O)c1cccc2cccnc12 (stereo unspecified)	OX1R antag-1 36
COCCN(C(=O)CSc1nc2ccc(C)cc2[nH]1)c1c(N)n(Cc2ccccc2)c(=O)[nH]c1=O	none
Cn1c(SCC(=O)NC2CCCC2)nnc1C(F)(F)F	none
N#CC(C#N)=C1C=CC=CN1/C(=C\c1ccco1)C(=O)c1ccccc1	none
COCCN(C(=O)CSc1nnc(-c2ccc(C)c(C)c2)o1)c1c(N)n(CC(C)C)c(=O)[nH]c1=O	none
CC(O)CNCCNCc1c(OCc2ccccc2)ccc2ccccc12 (stereo unspecified)	none
N#Cc1cc2c(=O)n3ccccc3nc2n(CCCN2CCOCC2)c1=O	OX1R antag-1 53.9
COc1ccccc1NS(=O)(=O)c1cccc(NC(=O)Nc2ccccc2)c1	OX1R antag-2 44
O=C(NC1=NCCS1)c1ccc(Cl)cc1	none
O=C(CCOc1ccccc1)Nc1cccc(S(=O)(=O)Nc2ccccc2Cl)c1	CHO parental Ca 37, OX1R antag-2 57
Cc1cc2sc3ccccc3c(=O)c2c(C)c1O	OX1R antag-1 68.7
O=C(COC(=O)c1cc(=O)[nH]c2ccccc12)c1ccccc1	none
CCOC(=O)C1CCN(C(=O)c2ccc3c(c2)S(=O)(=O)c2ccccc2C3=O)CC1	none
Cn1ncc(Cl)c1C(=O)Nc1sc2c(c1C(N)=O)CCC2	OX1R antag-1 76
Nc1ccc(O)c2ccccc12	none
CCOC(=O)Cc1csc(-n2sc3ccccc3c2=O)n1	CHO parental Ca 32.0
COc1ccc2cc3cc(C(=O)NCCCN4CCC(C)CC4)oc3nc2c1	OX1R antag-1 46
CCCn1c(CNc2ccc(Br)cc2)nc2ccccc21	CHO parental Ca 34.0
Cc1ccc2[nH]c(=O)c(C(c3nnnn3Cc3ccccc3)N3CCc4ccccc43)cc2c1 (stereo unspecified)	none
CCn1c(SCC(=O)N(C)CC(=O)Nc2cccc(OC)c2)nnc1-c1ccco1	OX1R antag-1 40.3
COc1cc(Nc2cc(C)nc3ncnn23)cc(OC)c1OC	none
CCOC(=O)c1ccc(NC(=O)CCc2nc(-c3ccc(Cl)cc3)no2)cc1	CHO parental Ca 46.5, OX1R antag-2 45.1
O=C(Nc1ccc2snnc2c1)Nc1cccc2ccccc12	OX1R antag-1 58, CHO parental Ca 27
O=C(O)c1cc2ccccc2c(N=Nc2cccnc2)c1O	OX1R antag-1 74
Oc1ccc(Oc2ccc3c(C(F)(F)F)cc(C(F)(F)F)nc3n2)cc1	CHO parental Ca 49
